# Results reported in ChEMBL document CHEMBL4513216, “Probing the Open Global Health Chemical Diversity Library for Multistage-Active Starting Points for Next-Generation Antimalarials” (ACS Infect Dis, 2020).
# Test: Toxicity liver stage against HepG2, at 10uM
# Assay type: cell-based
# Design: test concentration 10 uM, cell line HepG2-A16-CD81EGFP
# Conditions: human, HepG2-A16-CD81EGFP cells; read-out: INHIBITION
# How it was run: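 Uninfected HepG2-A16-CD81EGFP cells, 3 × 10^3 per well, 1536-well, plated on prespotted compound at 10 μM final, parasite-free screening media added to match infected plates; puromycin 10 μM positive, DMSO 0.5% negative; run in parallel with 48 h PbLuc assay at 37 °C, 5% CO2; viability by CellTiter-Glo luminescence, normalized to controls.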
row,Structure (SMILES),cytotoxicity at 10 µM [%]
1,CN(Cc1ccn[nH]1)C(=O)CCC(=O)NC1CCCC1,0.324
2,CCc1ccc(CN2CCC3(CC(C(=O)NCC(C)C)=NO3)C2)o1 (stereo not drawn),6.46
3,CCN1CC2(CCN(CCOc3ccc(F)cc3)CC2)CC1=O,8.12
4,CCc1ccc(CN2CC[C@H]3C[C@H](c4nnc(C)[nH]4)O[C@@H]3C2)o1,-8.51
5,O=C(NCCSc1ccccc1)[C@H]1CNC[C@H](C(=O)N2CCOCC2)C1,-1.97
6,CN1CCC(C(=O)N2CCC(=Cc3cccc(F)c3)CC2)CC1=O (stereo not drawn),-2.19
7,CCOc1ncccc1C(=O)N1CCCC1c1c(C)nn(C)c1OC (stereo not drawn),-13
8,COc1ccc(CC(=O)N2CCCC(n3nc(C)cc3C)C2)cc1F (stereo not drawn),-1.76
9,COCCNC(=O)Cn1c(-c2cccc(F)c2)nc(C)c(CCO)c1=O,-2.37
10,CN(CCCc1n[nH]c(N)c1C#N)C(=O)Nc1cc(Cl)cc(Cl)c1,11.1
11,O=C(Cc1cccs1)N1C[C@@H]2COC[C@]2(COCc2cccnc2)C1,-2.8
12,O=C(CCN1CCC(C(=O)c2cc(F)ccc2F)CC1)NC1CCCC1,4.76
13,CC(C)CN1C[C@@H]2C[C@H](C(=O)N3CCCC3)[C@H](C1)O2,3.17
14,CCn1ccnc1CN1CCCN(C(=O)c2cnc(C)cn2)CC1,-12.3
15,CC(NC(=O)N1CCS(=O)(=O)CC1)c1ccc(F)cc1Cl (stereo not drawn),-1.28
16,Cc1ccc(N2CC[C@H](OCC3CC3)[C@@H]2Cc2cnn(C)c2)nn1,-10.7
17,O=C(NCCNC(=O)C1CC1)c1cnc(-c2ccccc2)nc1,12.3
18,N#Cc1ccc(CNC(=O)NCCC(=O)NC2CCCC2)c(F)c1,3.79
19,CCN1CC2(CNCCN(C(=O)Nc3ccccc3)C2)CC1=O (stereo not drawn),0.346
20,CC1=N[C@@]2(CC[C@@H]3CN(C(=O)NCC(C)C)C[C@@H]32)C(=O)N1C,5.01
21,CC[C@H]1CN(S(=O)(=O)c2ccc(OC)cc2)CC[C@H]1CC(=O)O,7.28
22,O=C1CCN(C(=O)NCc2ccccc2Oc2ccccc2)CCN1,6.03

row,Structure (SMILES),cytotoxicity at 10 µM [%]
1,CC1CN(Cc2ccccc2)CCCN1CCNS(C)(=O)=O (stereo not drawn),-3.72
2,Cc1nc(N(C)CCN(C)C)c2cnn(C)c2n1,4.63
3,Cc1cc(C)cc(CN2CCN(C(=O)COCC3CCCO3)CC2=O)c1 (stereo not drawn),4.07
4,CS(=O)(=O)NCC1CCCN(C(=O)COc2ccc(F)cc2)C1 (stereo not drawn),-6.38
5,c1cnc(N2CCCC(c3n[nH]c4ncccc34)C2)nc1 (stereo not drawn),-0.64
6,Cc1nn(CCC#N)c(C)c1CCC(=O)N(C)Cc1ccc(F)cc1F,-1.31
7,O=C(c1cccnc1)N1CCCC(Cc2nccs2)C1 (stereo not drawn),-2.86
8,O=C(O)c1ccc2c(c1)C1(CCCCC1)CN2C(=O)c1cccc(F)c1,2.49
9,O=c1[nH]nc2c(S(=O)(=O)N3CCN(c4ccc(F)cc4)CC3)cccn12,11.8
10,CN(C)c1nccc(N(C)Cc2ncnn2C)n1,6.09
11,Cc1cc(C)n(C2CN(CC(O)c3ccc(S(C)(=O)=O)cc3)C2)n1 (stereo not drawn),-12.9
12,O=C(C1CCC1)N1CC[C@]2(O)CCN(Cc3ncccn3)C[C@@H]2C1,3.97
13,Cc1ccc(CNC(=O)NC2CCCN(c3ncccn3)C2)cn1 (stereo not drawn),3.08
14,O=C(NCCOc1cccc(Cl)c1)C1CC(=O)N(CC2CC2)C1 (stereo not drawn),-0.98
15,CCC(=O)N(CC)C(c1cccnc1)c1ccc2c(c1)CCO2 (stereo not drawn),2.94
16,O=C(NC1CCCN(c2ccc(OC(F)F)cc2)C1)c1cnccn1 (stereo not drawn),0
17,Fc1ccc(-c2noc(CN3CCC(c4cc[nH]n4)CC3)n2)cc1,18.4
18,Cc1ccc(C(=O)N2CCc3nc4c(C)csc4c(=O)n3CC2)cn1,-7.33
19,CN(CCN1CCCCCC1)C(=O)c1cc(CN2CCC(O)CC2)on1,-17.5
20,CC(CO)CN(Cc1ccccc1)C(=O)c1csc(CN(C)C)n1 (stereo not drawn),-8.69
21,O=c1oc2ccccc2n1CCN(CC1CCOC1)C1CC1 (stereo not drawn),4.78
